Sampled rows, rich in hits. Any-hit rate of the full collection: about 3.7%.
KCNK9 inh = blocks the human KCNK9 two-pore domain potassium channel; Q9NPC2; HEK293 KCNK9, FluxOR thallium flux fluorescence; active compounds read low; B-score at 10 µM; 310,000 compounds, 1.2% hits; AID 488922;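 active = ratio B-score over 3 SD below the library mean, with starting fluorescence within 5 SD of its mean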;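 note: negative B-score means less thallium flux so channel inhibition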
hERG rescue = shields human hERG channel from block by proarrhythmic agents | 310,000 compounds, 0.51% hits | CHO-hERG, FluxOR thallium flux, dofetilide IC70 present | activation (rescue from dofetilide block), less the hit threshold, % at 10 µM | Q12809;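 active = activation above the mean of controls blocked by dofetilide plus 5 SD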;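 note: thallium influx through hERG after potassium depolarization seen as dye fluorescence rise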
Kir21 inh = blocks the mouse Kir2.1 inward-rectifier potassium channel. P35561. 310,000 compounds, 0.85% hits. B-score at 10 µM. AID 1672. HEK293-Kir2.1, FluxOR thallium flux fluorescence; active compounds read low;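 active = fluorescence ratio B-score at or below minus 3 SD of library scores, with starting-brightness B-score within 2 SD, cut at about -4.2 in these data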;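 note: channel flux triggered by added potassium and thallium sulfate stimulus; B-score of peak minus minimum fluorescence over baseline after thallium stimulus; more negative B-score means stronger Kir2.1 block with less thallium influx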
KCNK3 block = human KCNK3 channel inhibition, primary screen | CHO-KCNK3 thallium flux, FluxOR fluorescence; active compounds read low | B-score at 10 µM | 340,000 compounds, 0.84% hits | AID 602410;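 active = B-score under library mean minus 4 SD, starting fluorescence ratio at most library mean plus 5 SD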;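 note: more negative B-score means stronger inhibition of thallium flux through KCNK3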
Target sequence (O14649 whole entry, looked up): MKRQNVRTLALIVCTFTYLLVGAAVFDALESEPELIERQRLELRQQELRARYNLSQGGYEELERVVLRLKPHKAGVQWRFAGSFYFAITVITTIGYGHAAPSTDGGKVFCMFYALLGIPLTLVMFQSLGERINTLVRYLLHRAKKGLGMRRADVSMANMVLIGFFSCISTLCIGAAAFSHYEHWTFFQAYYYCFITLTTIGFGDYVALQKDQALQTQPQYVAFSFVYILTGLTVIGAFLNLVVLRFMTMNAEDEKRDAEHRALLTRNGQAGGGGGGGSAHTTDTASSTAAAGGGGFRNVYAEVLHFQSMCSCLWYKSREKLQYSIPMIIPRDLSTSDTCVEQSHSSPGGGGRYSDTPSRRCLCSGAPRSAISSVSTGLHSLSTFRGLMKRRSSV
KCNQ1 inh = human KCNQ1 channel inhibition. AID 2642. 310,000 compounds, 1.3% hits. B-score at 10 µM. CHO-K1 KCNQ1, FluxOR thallium flux fluorescence; active compounds read high. P51787;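 active = compounds whose thallium flux B-score, printed positive for inhibition, exceeds three library SD while starting fluorescence stays within three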;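 note: channel opened by potassium depolarization with thallium stimulus after 20 min compound exposure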
KCNQ1 act = human KCNQ1 channel potentiation or activation; B-score at 10 µM; P51787; 310,000 compounds, 0.35% hits; CHO-K1 KCNQ1, thallium flux FluxOR fluorescence; active compounds read high;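 active = fluorescence ratio B-score, a plate-corrected score, at least three library SD, with initial intensity B-score within 5 SD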
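Material: CHO-K1 cells stably expressing KCNQ1. Medium: assay buffer for compound exposure, DMSO matched across wells. Reagent: K+/Tl+ depolarizing stimulus. Compound dosing: single-concentration screen. Times: 37 °C overnight plating, 90-min dark dye load, 20-min compound pretreatment. Technique: FluxOR Tl+ flux fluorescence.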
KCNK9 block conf = human KCNK9 inhibitor confirmation. HEK293 KCNK9 cells, FluxOR thallium flux fluorescence. 4,900 compounds, 43% hits. AID 492992. inhibition, % at 10 µM. shares compounds with KCNK9 inh;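 active = thallium signal inhibited by more than 5 SD of the compound-free buffer control wells, on both duplicate plates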;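 note: 0% = assay buffer control wells without compound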
Kir2-1 spec = tests whether KCNK9 modulators also affect mouse Kir2.1; Kir2.1 cells, FluxOR thallium flux fluorescence; AID 492993; 4,900 compounds, 4% hits; shares compounds with KCNK9 inh; inhibition, % at 10 µM;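 active = thallium signal drop more than 5 SD beyond the mean of the no-compound control wells, seen in both duplicate plates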;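 note: signal is fluorescence rise after thallium addition divided by baseline fluorescence; plate controls were assay buffer only for no effect and full block by chlorpromazine control for full effect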
KCNK9 uninduced = non-induced cell nonspecific activity of KCNK9 modulators; inhibition, % at 10 µM; shares compounds with KCNK9 inh; non-induced KCNK9-HEK293, FluxOR thallium flux; 4,900 compounds, 40% hits;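 active = thallium signal drop beyond 5 SD of the untreated control mean, on both duplicate plates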;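 note: plate controls were buffer only IC0 wells for no effect and SID17386958 at its maximal inhibitory level for full effect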
* = called active by the depositor; i = inactive; · = no result given.

SMILES	KCNK9 inh	hERG rescue	Kir21 inh	KCNK3 block	KCNQ1 inh	KCNQ1 act	KCNK9 block conf	Kir2-1 spec	KCNK9 uninduced
COc1ccc2c(C)c(C(=O)N3CCN(Cc4ccccc4)CC3)oc2c1	i	-8	-3.6	i	i	i	i	i	i
N#Cc1c(SCc2c(Cl)cccc2Cl)nc(N)[nH]c1=S	·	·	·	i	·	·	·	·	·
CCCCOC(=O)Nc1nnc(SCCOc2ccc(C)cc2)s1	i	-13	0.7	i	i	i	i	i	i
COc1cccc(NC(=O)C(Sc2nnc(Nc3ccccc3C)s2)c2ccccc2)c1 (centres undefined)	-9.1*	-7	0.44	i	i	i	i	i	38%*
CCc1ccc(CN(Cc2cccnc2)C(=O)/C=C/c2ccc(OC)cc2)cc1	i	-14	1.7	i	i	i	i	i	i
COCCn1c(-c2ccccc2)nc2ccccc21	i	-11	1.6	i	i	i	·	·	·
Cn1c(=O)oc2cc(S(=O)(=O)CCC(=O)N3CCN(c4ccccc4F)CC3)ccc21	i	-3	-2.3	i	i	i	·	·	·
OCCNc1nc(-c2ccccc2)c2cc(Cl)ccc2n1	i	-5	1.4	i	i	i	·	·	·
Cc1ccc(Cl)c(N/C=C/C(=O)c2ccccc2)c1	-15*	-1	-0.44	i	i	i	70%*	i	38%*
CC(/C=C1\SC(=S)N(CC(=O)O)C1=O)=C\c1ccccc1	i	-5	2.1	i	i	i	·	·	·
Cc1cc(N/N=C/c2ccc(Cl)cc2Cl)nc(NCc2ccccc2)n1	i	-12	3	i	i	i	i	i	i
Cc1ccc(Cl)cc1N1CCN(CC(O)COCc2ccco2)CC1 (centres undefined)	i	-11	1.6	i	i	i	i	i	i
CCC(C)C(=O)Nc1nc(C)c(-c2csc(Nc3cc(OC)ccc3OC)n2)s1 (centres undefined)	-11*	-26	0	i	i	i	40%*	i	27%*
Cc1ccc2c(c1)N(C(=O)CCC(=O)Nc1ccccc1Br)CC(C)O2 (centres undefined)	i	-8	-0.03	i	i	i	i	i	i
CCOc1cc(C(=O)NC(C)CCc2ccccc2)cc(OCC)c1OCC (centres undefined)	i	-4	-1.2	i	i	i	i	i	i
O=S(=O)(c1cccc2nsnc12)N1CCN(C/C=C\c2ccccc2)CC1	i	-11	-0.5	i	i	i	i	i	i
CCOc1ccccc1NC(=O)n1ncc2c(C)cccc21	-13*	-12	-2.2	i	i	i	i	i	40%*
Cc1ccc(-c2nn(-c3cc(Cl)ccc3[N+](=O)[O-])c(=O)c3ccccc23)cc1C	i	-9	-0.67	i	i	i	i	i	i
CCCCC(=O)OCC(=O)c1cc(C)n(-c2c(C)n(C)n(-c3ccccc3)c2=O)c1C	i	-13	0.18	i	i	i	·	·	·
CCOc1ccc(NC(=O)c2ccccc2OCC(=O)c2ccccc2)cc1	-14*	-11	-2.6	i	i	i	42%*	i	i
CCOC(=O)C1=C(C)N=C2SCCC(=O)N2[C@@H]1/C=C/c1ccccc1	i	-10	-0.06	i	i	i	·	·	·
CNC[C@H](CC1CCCCC1)NC[C@H](Cc1ccccc1)NCCC12CC3CC(CC(C3)C1)C2	-10*	-3	-8.2*	i	i	i	62%*	80%*	26%*
